Bioassay records from PubChem BioAssay.
The list is not random: actives were taken first. Their share in the collection is about 1.2%.
MsrA inhibitor: bovine MsrA enzyme inhibitors, primary screen, biochemical, absorbance, HTS | purified bovine MsrA, absorbance read-out | Methionine sulfoxide reductase A (Bos taurus) | inhibition, % at 15.5 µM | actives 0.75% (n = 360,000)
procasp7 counter: procaspase-7 activators, primary screen, counter-screen for procaspase-3 activator project, biochemical, absorbance, HTS, human; Caspase-7 (Homo sapiens), P55210; recombinant procaspase-7, Ac-DEVD-pNA absorbance 405 nm; D23A/D198A/D206A triple mutant, cannot self-cleave; scale: DMSO 0, 5 µM enzyme 100; activation, % at 8.5 µM; actives 0.093% (n = 330,000);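 active = percent activation above the screen-wide mean plus 3 SD, cut at about 25% in these data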
Target sequence (P55210 whole entry D23A/D198A/D206A): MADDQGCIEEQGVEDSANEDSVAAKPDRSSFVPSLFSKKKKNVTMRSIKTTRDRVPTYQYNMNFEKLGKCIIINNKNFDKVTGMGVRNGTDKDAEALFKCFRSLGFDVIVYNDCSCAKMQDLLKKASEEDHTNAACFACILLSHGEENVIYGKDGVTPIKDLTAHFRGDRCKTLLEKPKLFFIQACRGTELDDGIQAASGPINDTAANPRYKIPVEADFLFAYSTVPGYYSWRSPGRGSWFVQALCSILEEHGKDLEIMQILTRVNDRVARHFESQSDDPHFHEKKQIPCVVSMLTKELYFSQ
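Assay system: Uncleavable procaspase-7 mutant enzyme / Input: 2 µM procaspase-7 mutant as dispensed / Dosing: single nominal 8.5 µM compound dose, 0.8% DMSO final / Timing: 1 h enzyme–compound preincubation and 2 h substrate reaction, both 25 °C / Detection: p-Nitroaniline absorbance at 405 nm, read at 0 and 120 min / Replication: singlicate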
procasp3 activ: activators of human procaspase-3 D3A mutant, primary screen, biochemical, absorbance, PC-3 D3A mutant, single concentration; actives 0.11% (n = 330,000); Caspase-3 (Homo sapiens), P42574; recombinant procaspase-3 D3A, Ac-DEVD-pNA absorbance 405 nm; activation, % at 8.5 µM;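 active = activation above the mean of all tested compounds plus 3 SD, cut at about 21% in these data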
Target sequence (P42574 whole entry D9A/D28A/D175A): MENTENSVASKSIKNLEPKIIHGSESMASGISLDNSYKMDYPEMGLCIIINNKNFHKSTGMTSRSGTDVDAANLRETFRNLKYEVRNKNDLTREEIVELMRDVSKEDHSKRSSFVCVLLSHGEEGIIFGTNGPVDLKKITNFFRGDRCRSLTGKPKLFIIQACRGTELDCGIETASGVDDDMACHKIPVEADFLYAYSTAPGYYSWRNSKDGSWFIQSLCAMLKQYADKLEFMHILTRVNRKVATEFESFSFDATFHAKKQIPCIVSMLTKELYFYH
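Assay system: Autoprocessing-dead procaspase-3 D3A mutant enzyme; also added: Ac-DEVD-pNA; doses: one concentration, 8.5 µM nominal, 0.8% DMSO; times: 1 h compound preincubation, 2 h substrate hydrolysis at 25 °C; technique: 405 nm absorbance of p-nitroaniline, reads at 0 and 120 min; measure: % activation between DMSO and enzyme-spiked controls; repeats: single replicate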
MsrA act: bovine MsrA enzyme activators, primary screen, biochemical, absorbance, HTS; AID 602163, 2012; actives 0.3% (n = 360,000); purified bovine MsrA, absorbance read-out; Methionine sulfoxide reductase A (Bos taurus); activation, % at 10.6 µM; in the data active = activation above about 7.5%
Bfl-1 A1 inh: caspase 3/7 activation in MEF A1-2A-BIM cells, primary screen, A1 inhibitor project, cell-based, luminescence, HTS; Caspase-Glo 3/7 luminescence, 3 h; percent of clofoctol response, vehicle zero; caspase activation, % (no concentration beside the values); actives 0.066% (n = 330,000); AID 2462, 2010;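 active = over half of replicate activation scores above 10%, or exactly half above 10 with the replicate mean above 10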
MsrA inh confirm: bovine MsrA inhibitors, retest, confirmation, biochemical, absorbance, HTS. actives 41% (n = 2,300). shares compounds with MsrA inhibitor. inhibition, % at 15.5 µM. purified bovine MsrA, absorbance read-out;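 also: coupled to thioredoxin reductase with NADPH and selenocystamine and DMSO as substrate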
Of the large screens only hits and unclear results are named; the others gave an inactive call (follow-up assays come after a bar, where shown). Rule as the data show it, unless noted: active = inhibition above about 4.5%; inactive = the rest.

Nc1c([N+](=O)[O-])c(=O)oc2ccccc12	MsrA inhibitor 5.9 | MsrA inh confirm inactive
Cc1ccccc1NC(=O)c1c(C)nc(SCC(=O)OCc2ccccc2)c(C#N)c1-c1ccc(F)cc1	none
CCC(=O)N(C1=C(NC(C)C)C(=O)c2ccccc2C1=O)C(C)C	none
COc1cc(/C=N/NC(=O)c2cc(-c3ccco3)nc3ccccc23)cc(OC)c1O	MsrA inhibitor 4.7 | MsrA inh confirm inactive
Cc1ccc(-c2ccc(/C=N/n3cnnc3)o2)cc1Cl	MsrA inhibitor 5.0 | MsrA inh confirm inactive
O=C(C(=O)c1ccc(O)c(O)c1)c1ccc(O)c(O)c1	MsrA inhibitor 7.6 (no result: procasp7 counter, procasp3 activ, Bfl-1 A1 inh) | MsrA inh confirm 8.3
CCCc1cc(=O)[nH]c(SCC(=O)Nc2cc(S(=O)(=O)N3CCOCC3)ccc2Cl)n1	none
CC(=O)c1cnc(Nc2ccccc2)s1	none
Cc1nn2c(=O)cc(CSc3ccccc3NC(=O)c3ccccc3F)nc2s1	MsrA inhibitor 4.7 | MsrA inh confirm inactive
CCOC(=O)CC(C)(C)/C(C)=N/Nc1ccc([N+](=O)[O-])cc1[N+](=O)[O-]	MsrA inhibitor 9.8 | MsrA inh confirm 13
O=C(NCc1ccco1)c1ccc(=O)oc1	MsrA inhibitor 7.9 | MsrA inh confirm 6.2
COc1cccc(CNC(=O)[C@H]2CCCN2C(=O)[C@H]2CCCN2C(=O)c2ccc(F)cc2F)c1	none (no result: procasp7 counter, procasp3 activ, MsrA act, Bfl-1 A1 inh)
COc1ccc(S(=O)(=O)Oc2cccc(/C=N/N=C3/NC(=O)C(CC(=O)O)S3)c2)cc1 (configuration not stated)	MsrA inhibitor 5.2 | MsrA inh confirm inactive
C=CCN=C1NC(c2cccc(C(F)(F)F)c2)C(C(=O)OC)=C(C)N1Cc1ccccc1C(F)(F)F (configuration not stated)	none (no result: procasp7 counter, procasp3 activ, MsrA act, Bfl-1 A1 inh)
O=c1[nH]ncc(N/N=C\c2ccncc2)c1Cl	MsrA inhibitor 9.6 | MsrA inh confirm 6.0
C(=N\Nc1nc2ccccc2s1)/c1cccs1	none
COC(=O)[C@]12C[C@H](CC(=O)NCc3ccc(C)o3)C(=O)N(Cc3ccccc3)C1=C[C@H](C1CCCC1)O[C@@H]2C	none (no result: procasp7 counter, procasp3 activ, MsrA act, Bfl-1 A1 inh)
COc1ccc(C(=O)/C=C/Nc2cccc(O)c2)cc1	none
COc1ccc(S(=O)(=O)N(CC(=O)NN=C2CCN(C)CC2)c2cc(Cl)ccc2OC)cc1OC	none
COc1cccc(NC(=O)CCC2CCN(C(=O)C(OC)c3ccccc3)CC2)c1 (configuration not stated)	none (no result: procasp7 counter, procasp3 activ, Bfl-1 A1 inh)
CC(C)COC(=O)N1CCCCC1c1cc(C(=O)NCc2ccccc2)no1 (configuration not stated)	none (no result: procasp7 counter, procasp3 activ, Bfl-1 A1 inh)
CCN(CC)c1ccc(C(=O)OCC(=O)Nc2ccccc2-c2ccccc2)cc1	MsrA inhibitor 5.8 | MsrA inh confirm inactive
COc1ccc(/C=C/C(=O)NC(=S)Nc2ccc(S(=O)(=O)Nc3nccnc3OC)cc2)cc1	MsrA inhibitor 5.2 | MsrA inh confirm 6.0
COc1ccc(/C=N/NC(=O)c2[nH]c3ccc(C)cc3c2-c2ccccc2)c(C(=O)O)c1OC	MsrA inhibitor 6.2 | MsrA inh confirm inactive
O=C(O)c1ccc2nc(-c3ccccc3)sc2c1	none
CN1/C(=C/C(=O)C2CCC2)Sc2ccccc21	MsrA inhibitor 8.3 | MsrA inh confirm 5.9
C/C(CCCO)=N/Nc1ccc([N+](=O)[O-])cc1[N+](=O)[O-]	MsrA inhibitor 13.8 | MsrA inh confirm 7.0
Cc1nc(C(F)(F)F)ccc1C(=O)N1CCC1(C)C(=O)NS(=O)(=O)c1c(C)noc1C (configuration not stated)	none (no result: procasp7 counter, procasp3 activ, Bfl-1 A1 inh)
NC(=O)c1ncn([C@@H]2O[C@H](C(=O)N3CCCN(Cc4ccccc4F)CC3)[C@@H](O)[C@H]2O)n1	none (no result: procasp7 counter, procasp3 activ, MsrA act, Bfl-1 A1 inh)
O=C(NN=Cc1ccccc1C(=O)O)c1ccc(NS(=O)(=O)c2cccs2)cc1	none
O=C(COC(=O)/C=C/c1ccccc1)NNC(=O)c1ccccc1F	none (no result: procasp7 counter, procasp3 activ, Bfl-1 A1 inh)
O=C(O)c1ccc(/C=N/NC(=O)c2ccc(NS(=O)(=O)c3cccs3)cc2)cc1	MsrA inhibitor 5.5 | MsrA inh confirm 5.5
CCC1SC2=NC(C)=C(C(=O)OC)C(c3ccc(C(=O)OC)cc3)N2C1=O (configuration not stated)	none
CC1CC(C)CN(C(=O)c2cc3cc(Br)cc(Br)c3o2)C1 (configuration not stated)	MsrA inhibitor 5.4 | MsrA inh confirm inactive
COc1ccc(/C=N/NC(=O)c2cccc(NC(=O)c3ccccc3Cl)c2)c(OC)c1	MsrA inhibitor 5.3 | MsrA inh confirm inactive
COc1cc(C=O)ccc1O	MsrA inhibitor 6.2 (no result: procasp7 counter, procasp3 activ, Bfl-1 A1 inh) | MsrA inh confirm inactive
O=C(CN1CCCCCC1)Nc1ccc([N+](=O)[O-])cc1Br	MsrA inhibitor 4.8 | MsrA inh confirm 7.2
CO/N=C/C(C#N)=C/c1ccc(OC)cc1	MsrA inhibitor 6.7 | MsrA inh confirm 4.8
CCCc1nc(SCC(=O)O)c2sc(=S)n(-c3ccccc3)c2n1	MsrA inhibitor 4.7 | MsrA inh confirm 4.8
CC(=O)c1cnc(N(C)C)s1	MsrA inhibitor 6.5 | MsrA inh confirm inactive
CCN(CC)c1ccc(O)c(C=Nc2ccc(C)c(C)c2)c1	none
Cc1c(Nc2nc3ccccc3n3cnnc23)cccc1[N+](=O)[O-]	none
COC(=O)CNC(=O)c1ccc(=O)oc1	MsrA inhibitor 5.8 | MsrA inh confirm 5.3
COc1ccc(-c2nc(C)c(C(C)=O)n2O)cc1[N+](=O)[O-]	MsrA inhibitor 4.8 | MsrA inh confirm inactive
O=C(O)c1cocc1C(=O)O	none (no result: procasp7 counter, procasp3 activ, Bfl-1 A1 inh)
Nc1nonc1-c1nc2ccccc2n1CC(=O)N/N=C/c1ccc(-c2ccccc2C(=O)O)o1	MsrA inhibitor 7.3 | MsrA inh confirm 6.9
Cc1cc(S(=O)(=O)NC(=O)[C@H]2O[C@@H](n3ccc(=O)[nH]c3=O)[C@H](O)[C@@H]2O)ccc1Br	none (no result: procasp7 counter, procasp3 activ, MsrA act, Bfl-1 A1 inh)
COc1ccc(CN(C)CCCn2cnc3c(SC)ncnc32)cc1OC	none (no result: procasp7 counter, procasp3 activ, Bfl-1 A1 inh)
O=C(C(=O)N1CCC(CNS(=O)(=O)c2cccc3ccccc23)CC1)c1cccs1	none (no result: procasp7 counter, procasp3 activ, MsrA act, Bfl-1 A1 inh)
CC(C)(C)C(=O)Nc1sc2c(c1C#N)CCC2	MsrA inhibitor 5.9 | MsrA inh confirm 4.7
